This data set in a line: Toxicity liver stage against HepG2, at 10uM. The class given is cell-based. On the set-up: test concentration 10 uM, cell line HepG2-A16-CD81EGFP. As to conditions: human, HepG2-A16-CD81EGFP cells; read-out: INHIBITION
The procedure, abridged:
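Uninfected HepG2-A16-CD81EGFP cells, 3 × 10^3 per well, 1536-well, plated on prespotted compound at 10 μM final, parasite-free screening media added to match infected plates; puromycin 10 μM positive, DMSO 0.5% negative; run in parallel with 48 h PbLuc assay at 37 °C, 5% CO2; viability by CellTiter-Glo luminescence, normalized to controls.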
With `O=S(=O)(Nc1cnc(N2CCCC2)nc1)c1ccc(OC(F)(F)F)cc1`, the cytotoxicity at 10 µM was 2.41%. As for `COCCC1(CO)CCCN(Cc2ccc(C(F)(F)F)nc2)C1` (stereo unspecified), the figure is -146%; as for `CN(CCCc1cnn(C)c1)C(=O)Nc1cccc(C#N)c1`, -0.828%; as for `CCc1nnc(N2C[C@@H](NC(C)=O)[C@H](c3ccc(C)o3)C2)s1`, -54.5%.

Turning to `Cc1cc(C)n(CCCNC(=O)C(C)NC(=O)c2ccccc2Cl)n1` (stereo unspecified), the cytotoxicity at 10 µM was -0.136%.

`CCC(C)NS(=O)(=O)c1ccc(C(=O)NC2(C#N)CCC2)cc1` (stereo unspecified): the cytotoxicity at 10 µM was -7.79%. For `c1ccc(-c2noc(C3CCN(CCn4cccn4)CC3)n2)cc1` the value was 2.86%; for `COc1ccc2nc(O)c(CN(C)Cc3ncc[nH]3)cc2c1`, 0.55%.

`COCc1ccccc1C(=O)NCCCN1CCCC1C(=O)N(C)C` (stereo unspecified): the cytotoxicity at 10 µM is -14.5%. As for `CSC1(CNC(=O)c2cccc(-n3cccn3)c2)CCOCC1`, the figure is -2.44%; as for `O=C1CCC2(CCN(Cc3ncccn3)CC2)CN1CCCO`, -8.11%; as for `CN(C)CCCn1ccnc1C1CCCN(c2ncc(Cl)cc2F)C1` (stereo unspecified), -7.43%. For `CO[C@@H]1CCN(Cc2ccc(C)o2)[C@H]1Cc1ccccc1` the value was -3.15%; for `CCc1nc(CN2CCCC(N(C)CCc3cccs3)C2)no1` (stereo unspecified), 15.5%; for `COc1ccc(CN2CCN(c3nccnc3OC)CC2=O)cc1`, 2.82%.

As for `Cn1nnc2c(sc3nc(N4CCOCC4)c4c(c32)CCC4)c1=O`, the cytotoxicity at 10 µM was -12.4%. Take `CNC(=O)[C@@H]1CN(Cc2ccccc2)C[C@H]1C(=O)c1ccc(F)cc1`: the cytotoxicity at 10 µM was -0.17%.

Consider `COc1ccc(S(=O)(=O)NCC(N)c2ccccc2)c(C)c1` (stereo unspecified), for which the cytotoxicity at 10 µM is 0.0381%. For `CNC(=O)c1cccnc1N1CCC(OCc2ccccc2)CC1` the value was 2.49%; for `CC(C)(C)OC(=O)NC1CCCN(Cc2cccs2)C1` (stereo unspecified), -40.7%. For `CCC(C)CS(=O)(=O)NC(=O)C1CCC1` (stereo unspecified) the value was -7.88%. As for `Cc1nc(N(C)C)nc(C)c1NC(=O)c1ccccc1F`, the figure is 41.7%; as for `O=C(c1ccon1)N1CCCCC1c1nc2cc(F)ccc2[nH]1` (stereo unspecified), 2.58%; as for `O=C(NCc1ccco1)[C@H]1C[C@H]2OCC[C@H]2N(C(=O)c2ccncc2)C1`, -5.34%.

For `CCC(C(=O)NC1(C(N)=O)CCCC1)n1cccn1` (stereo unspecified), the cytotoxicity at 10 µM is -9.13%. As for `CSCC(C)C(=O)NCc1c(C)nc2cc(=O)[nH]n2c1C` (stereo unspecified), the figure is -16.3%. For `CNC(=O)CN1CCCC12CCN(C(=O)c1ccccc1F)CC2` the value was 1.58%; for `CC1CN(C)CCN1C(=O)c1ccc(-n2cnnc2)cc1` (stereo unspecified), 2.84%. As for `CCN(CC)C(=O)[C@@H]1C[C@H](N)CN1c1noc(-c2ccccc2)n1`, the figure is -49.8%; as for `CCC(C)(C)NC(=O)c1ccc(NC(=O)NCc2cc(C)on2)cc1`, -1.84%. For the compound `CCc1nc2n(n1)CC(NCc1ccnc(-c3ccccc3)n1)CC2` (stereo unspecified), the cytotoxicity at 10 µM was -8.3%. As to `CC(=O)Nc1ccc(SCCCC(=O)NCC2CCCO2)nn1` (stereo unspecified), the cytotoxicity at 10 µM was -8.67%. On to `Clc1ccccc1CN1CCCC(c2nnc(-c3cnccn3)o2)C1` (stereo unspecified), for which the cytotoxicity at 10 µM is -10.3%.

For `CCOCC1CN(C(=O)C2=CCCC2)Cc2cnn(C)c21` (stereo unspecified), the cytotoxicity at 10 µM was found to be 1.49%. `CC1CCN(CCNC(=O)c2sccc2C2CC2)CC1`: the cytotoxicity at 10 µM is -144%. Regarding `O=C1NC(C(=O)NCc2cccnc2Oc2ccc(F)cc2F)CO1` (stereo unspecified), the cytotoxicity at 10 µM is -1.32%. As for `CC(C)NC(=O)COc1cccc(-c2nc(C(C)C)no2)c1`, the figure is -5.77%; as for `CCc1noc(C(C)N(C)CC(=O)Nc2c(C)cccc2C)n1` (stereo unspecified), 2.14%; as for `Cc1cc(C(=O)NCc2c(C)nn(C)c2C)nc(N2CCCC2)n1`, 7.05%.

As to `COCCNc1ccc(-c2noc([C@@H]3CCCN3)n2)cn1`, the cytotoxicity at 10 µM is -1.57%. For `CN(Cc1cncnc1)[C@H]1CN(C(=O)c2ccc[nH]2)[C@@H]2CCCO[C@@H]21` the value was -107%; for `O=c1oc(-c2cccs2)nn1CC(O)c1ccc(F)cc1` (stereo unspecified), 20.4%. As for `CC1CCN(S(=O)(=O)NC(C)Cc2ccco2)CC1` (stereo unspecified), the figure is 3.53%. For `CN(C)C(C(=O)N1CCC(c2ncc[nH]2)CC1)c1ccc2c(c1)OCO2` (stereo unspecified) the value was 2.8%. With `CC(C)c1nnsc1CN1CCc2[nH]nc(-c3ccc(F)c(F)c3)c2C1`, the cytotoxicity at 10 µM came to 25.9%. As for `CCc1[nH]c2c(CNC(=O)C3CCC(=O)NC3)cc(C)cc2c1C` (stereo unspecified), the figure is -3.79%; as for `CC(C)CNC[C@H]1COCc2nc3cccnc3n21`, -4.48%; as for `Cc1nc[nH]c1CN1CCOC(c2ccc(Cl)c(Cl)c2)C1` (stereo unspecified), 0.833%. For the compound `O=C1CCCN1CCc1noc(-c2ccsc2)n1`, the cytotoxicity at 10 µM turned out to be 8.35%. As for `CN1CCCC(N2CCN(c3cc(C(F)(F)F)ccn3)CC2)C1` (stereo unspecified), the figure is 5.12%. For `COc1ccccc1CN(CC1CCCO1)C(=O)c1csnn1` (stereo unspecified) the value was -0.636%. For the compound `CC(C)C1CN(C(=O)c2cccs2)CCS1` (stereo unspecified), the cytotoxicity at 10 µM is 1.24%. As for `CCOC(=O)N1CCN(C(=O)c2sc(-c3ccccc3)nc2C)CC1`, the figure is -3.08%; as for `Cc1ccsc1-c1nc(CN(C)Cc2noc(C(C)C)n2)c(C)o1`, -5.85%; as for `CC(C)(C)c1cc(CN2CCOC(CN)C2)n[nH]1` (stereo unspecified), -12.1%.

For `O=C1CSC(c2ccc3c(c2)OCO3)c2cnn(C3CCCCC3)c2N1` (stereo unspecified), the cytotoxicity at 10 µM is -6.06%.

Turning to `COc1ccc(-c2cc3nc([C@H](C)NC(=O)C4CC4)nn3cn2)cc1`, the cytotoxicity at 10 µM is -27%.

`CCc1ccc(CN2C[C@H](OCC(=O)N(C)C)[C@H]3COC[C@H]32)o1`: the cytotoxicity at 10 µM was 2.46%. As for `COC(=O)C1CCCCN1C(=O)c1ccc(N(C)C)cc1F` (stereo unspecified), the figure is 5.97%; as for `COCc1nc(C(=O)N2CCCC2c2cccs2)cs1` (stereo unspecified), -5.16%. For `CCCN(C(=O)CN1CCN(CC(C)O)CC1)C1=CCCCC1` (stereo unspecified) the value was 4.13%; for `O=C(NC[C@H]1OC[C@@H](NC2CCCCC2)[C@@H]1O)c1cccs1`, -2.36%; for `COc1ccc(CCN2CCN(C(=O)c3scnc3C)CC2)cc1`, -8.31%.

With `CC(C)c1nc(C2CCCN2Cc2cc(=O)n(C)c(=O)n2C)no1` (stereo unspecified), the cytotoxicity at 10 µM was -10.7%. For the compound `Brc1ccc(-c2nnc(CN(Cc3cccs3)CC3CCCO3)o2)s1` (stereo unspecified), the cytotoxicity at 10 µM was found to be 23.2%.

As for `CCC(=O)Nc1nnc(CCOc2ccccc2OC)s1`, the cytotoxicity at 10 µM turned out to be 2.38%. For `COc1cccc(CN2CCN(C(=O)Nc3nc(C)ns3)CC2=O)c1` the value was -3.05%; for `O=C(C1CN(Cc2ccoc2)CC12CCOCC2)N1CCCC1` (stereo unspecified), 11.2%. Regarding `CCc1ccsc1C(=O)N1CCN(CC(C)(C)O)CC1`, the cytotoxicity at 10 µM was -13.1%.

For the compound `COCCOCC(=O)N1C[C@@H]2CC[C@H]1CN(C1Cc3ccccc3C1)C2`, the cytotoxicity at 10 µM was -9.04%. Take `CNC(=O)c1c(C)cccc1NCc1noc(C2CC2)n1`: the cytotoxicity at 10 µM was determined as 29.7%. As for `c1cnnc(N2CCCC(NCc3ccncc3)C2)c1` (stereo unspecified), the figure is -5.39%.

As to `CCc1cnc(N)nc1NCCc1ccc(OC)cc1OC`, the cytotoxicity at 10 µM is 3.29%. As for `COc1cccc2c3c(c(=O)n(C)c12)CCC(C)(C)O3`, the figure is 0.55%; as for `CC(C)CC(NC(=O)c1cc(-c2cccn2C)n[nH]1)c1ncnn1C` (stereo unspecified), -3.08%; as for `Cc1nnc(C(NS(=O)(=O)c2cc(F)c(C)cc2F)C(C)C)[nH]1` (stereo unspecified), -5.19%.

Regarding `CCCn1ccnc1CN1CCC(Oc2ccc(Cl)cc2)(C(=O)O)CC1`, the cytotoxicity at 10 µM stood at 3.47%. Consider `CN1CCCC[C@@H]2[C@H]1[C@@H](c1ccccc1)CCN2S(=O)(=O)N1CCCC1`, for which the cytotoxicity at 10 µM is -1.03%. For `Cc1occc1C(=O)N1CCCN(Cc2nccn2C(C)C)CC1` the value was -9.24%. Take `Cc1ccc(S(=O)(=O)c2ncccc2CN2CCCC2)cc1`: the cytotoxicity at 10 µM was -49.4%.

For the compound `CN(C)CCN1CCO[C@H]2CCN(C(=O)c3cccs3)CC[C@@H]21`, the cytotoxicity at 10 µM was -8.32%. For `COCCCNC(=O)c1c(-n2cnnn2)sc2c1CCC2` the value was 11.4%; for `CCC(C)C(=O)NCc1cccc(N2CCCCC2=O)c1` (stereo unspecified), -6.93%. As for `CC(CNC(=O)c1cc(Cl)ccc1F)N1CCCC1` (stereo unspecified), the figure is -4.43%; as for `CC(=O)NCCNC(=O)c1cccc(Cn2nc(C)cc2C)c1`, -10.3%. As for `CCN(CC)CC[C@H]1CN(C(=O)C2CCC2)CC[C@H]1CC(=O)O`, the figure is 1.35%; as for `Cn1cc(CN2CCO[C@@H]3CN(Cc4ccoc4)C[C@@H]3C2)cn1`, 2.14%.

In the case of `COCC1CCN(c2nc(C(C)(C)C)nc3c2cnn3C)C1` (stereo unspecified), the cytotoxicity at 10 µM was -8.44%. For `CC(C)N1CCCC(CN(C)c2ccc(Cn3ccnc3)cn2)C1` (stereo unspecified) the value was -127%; for `Cc1cc(C)c2c(c1)C(NC(=O)CSCc1ccncc1)CCO2` (stereo unspecified), 4.17%. In the case of `CS(=O)(=O)N1CCC(NC(=O)COc2ccc(Cl)cc2)CC1`, the cytotoxicity at 10 µM was -4.05%. For `COc1ccc(C(=O)Nc2cnn(CCN3CCOCC3)c2)c(O)c1` the value was -3.92%; for `COCc1nc2cc(NCc3ncc[nH]3)ccc2o1`, -4.52%.

As for `Cc1cccc(CNC(=O)C2CCC(=O)N(Cc3ccccc3F)C2)n1` (stereo unspecified), the cytotoxicity at 10 µM is -3.75%. For `CC1CN(S(=O)(=O)c2ccc(F)cc2)c2cccnc2O1` (stereo unspecified) the value was -0.781%; for `Cc1nc(CN2CCCC2c2ccsc2)nc2ccccc12` (stereo unspecified), 0.89%.

These data come from ChEMBL document CHEMBL4513216, “Probing the Open Global Health Chemical Diversity Library for Multistage-Active Starting Points for Next-Generation Antimalarials” (ACS Infect Dis, 2020).
